ChEMBL document CHEMBL1131479, “(R)-3,N-dimethyl-N-[1-methyl-3-(4-methyl-piperidin-1-yl) propyl]benzenesulfonamide: the first selective 5-HT7 receptor antagonist” (J Med Chem, 1998)

What was measured:
[1] = target: T1, 5-hydroxytryptamine receptor 7 (Homo sapiens, UniProt P34969); assay: Binding affinity towards cloned human 5-hydroxytryptamine 7 receptor expressed in HEK 293 cells using [3H]5-CT; format: cell-based, HEK293
Method in brief: (§1)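 Radioligand displacement binding on the receptor source and radioligand named in each line. Each value is the mean of at least two determinations, and every determination lay within 0.2 log unit of that mean.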

[2] = target: T2, 5-hydroxytryptamine receptor 1A (Homo sapiens, UniProt P08908); assay: The compound was tested for its binding affinity towards cloned human 5-hydroxytryptamine 1A receptor in HEK 293 cells using [3H]8-OH-DPAT.; format: cell-based, HEK293; method in brief: as §1
T2 sequence (P08908 whole entry): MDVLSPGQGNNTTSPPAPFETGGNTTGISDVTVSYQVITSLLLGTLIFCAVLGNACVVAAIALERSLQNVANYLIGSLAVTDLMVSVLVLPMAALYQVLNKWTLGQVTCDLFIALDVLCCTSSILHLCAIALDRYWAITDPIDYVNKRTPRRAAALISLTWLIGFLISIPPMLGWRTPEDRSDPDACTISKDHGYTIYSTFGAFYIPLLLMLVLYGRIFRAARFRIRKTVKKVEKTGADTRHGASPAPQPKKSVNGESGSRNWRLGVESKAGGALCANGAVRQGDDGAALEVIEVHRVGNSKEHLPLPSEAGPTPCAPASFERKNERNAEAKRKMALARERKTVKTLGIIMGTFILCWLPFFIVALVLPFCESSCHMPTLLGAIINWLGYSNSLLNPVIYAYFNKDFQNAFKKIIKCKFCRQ

[3] = target: 5-hydroxytryptamine receptor 1E (Homo sapiens, UniProt P28566); assay: The compound was tested for its binding affinity towards cloned human 5-hydroxytryptamine 1E receptor in CHO cells using [3H]5-HT.; format: cell-based
Method in brief: (§2)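 Radioligand displacement on cloned human receptors expressed in the host cell line listed in each line. Values are the mean of at least two determinations, each within 0.2 log unit of the mean.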

D(2) dopamine receptor = D(2) dopamine receptor (Homo sapiens, UniProt P14416); assay: The compound was tested for its binding affinity towards cloned human Dopamine receptor D2 in CHO cells using [125I]iodosulpiride.; format: cell-based
[4] = target: T1, 5-hydroxytryptamine receptor 7; assay: The compound was tested for its binding affinity towards cloned human 5-hydroxytryptamine 7 receptor in HEK 293 cells using [3H]5-CT.; format: cell-based, HEK293
Method in brief: (§3)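 Radioligand displacement binding on cloned human receptors expressed in HEK 293 cells: 5-HT2B labelled with [3H]-5-HT, 5-HT7 labelled with [3H]-5-CT. Each value is the mean of at least two determinations, each within 0.2 log unit of the mean.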

[5] = target: T3, 5-hydroxytryptamine receptor 2C (Homo sapiens, UniProt P28335); assay: The compound was tested for its binding affinity towards cloned human 5-hydroxytryptamine 2C receptor in HEK293 cells using [3H]mesulergine.; format: cell-based; method in brief: as §1
T3 sequence (P28335 whole entry): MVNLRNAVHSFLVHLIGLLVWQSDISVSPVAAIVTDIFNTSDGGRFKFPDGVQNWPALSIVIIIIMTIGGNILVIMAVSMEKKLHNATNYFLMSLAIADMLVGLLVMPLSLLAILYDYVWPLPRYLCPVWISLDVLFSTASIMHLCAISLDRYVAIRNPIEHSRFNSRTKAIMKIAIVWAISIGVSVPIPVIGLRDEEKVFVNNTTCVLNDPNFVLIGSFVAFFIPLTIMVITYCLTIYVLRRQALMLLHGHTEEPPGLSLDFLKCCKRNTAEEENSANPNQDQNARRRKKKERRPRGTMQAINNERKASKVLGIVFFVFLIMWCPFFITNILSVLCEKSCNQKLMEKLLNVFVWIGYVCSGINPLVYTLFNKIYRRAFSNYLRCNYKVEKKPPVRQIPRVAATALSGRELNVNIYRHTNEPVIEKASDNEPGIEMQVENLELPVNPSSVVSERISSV

[6] = target: 5-hydroxytryptamine receptor 1B (Homo sapiens, UniProt P28222); assay: The compound was tested for its binding affinity towards cloned human 5-hydroxytryptamine 1B receptor in CHO cells using [3H]5-HT; format: cell-based; method in brief: as §2
[7] = target: T4, 5-hydroxytryptamine receptor 1F (Homo sapiens, UniProt P30939); assay: The compound was tested for its binding affinity towards cloned human 5-hydroxytryptamine 1F receptor in CHO cells using [3H]5-HT.; format: cell-based; method in brief: as §1
T4 sequence (P30939 whole entry): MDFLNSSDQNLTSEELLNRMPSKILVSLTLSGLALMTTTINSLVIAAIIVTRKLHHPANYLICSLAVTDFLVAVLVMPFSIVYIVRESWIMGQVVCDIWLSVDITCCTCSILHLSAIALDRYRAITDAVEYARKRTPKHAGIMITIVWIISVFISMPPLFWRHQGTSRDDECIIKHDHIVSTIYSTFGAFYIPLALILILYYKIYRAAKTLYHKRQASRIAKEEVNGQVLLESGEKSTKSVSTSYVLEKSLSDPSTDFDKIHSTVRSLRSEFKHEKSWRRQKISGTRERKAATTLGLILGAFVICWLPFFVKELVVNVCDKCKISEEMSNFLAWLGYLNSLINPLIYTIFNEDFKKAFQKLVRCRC

[8] = target: 5-hydroxytryptamine receptor 6 (Homo sapiens, UniProt P50406); assay: The compound was tested for its binding affinity towards cloned human 5-hydroxytryptamine 6 receptor in HeLa cells using […].; format: cell-based; method in brief: as §2
[9] = target: 5-hydroxytryptamine receptor 1D (Homo sapiens, UniProt P28221); assay: The compound was tested for its binding affinity towards cloned human 5-hydroxytryptamine 1D receptor in CHO cells using [3H]5-HT.; format: cell-based; method in brief: as §2
[10] = target: 5-hydroxytryptamine receptor 2A (Homo sapiens, UniProt P28223); assay: The compound was tested for its binding affinity towards cloned human 5-hydroxytryptamine 2A receptor in HEK293 cells using [3H]-ketanserin.; format: cell-based; method in brief: as §2
D(3) dopamine receptor = D(3) dopamine receptor (Homo sapiens, UniProt P35462); assay: The compound was tested for its binding affinity towards cloned human Dopamine receptor D3 in CHO cells using [125I]iodosulpiride.; format: cell-based
[11] = target: 5-hydroxytryptamine receptor 2B (Homo sapiens, UniProt P41595); assay: The compound was tested for its binding affinity towards cloned human 5-hydroxytryptamine 2B receptors in HEK293 cells using [3H]5-HT.; format: cell-based; method in brief: as §3
[12] = target: T5, Alpha-1B adrenergic receptor (Homo sapiens, UniProt P35368); assay: The compound was tested for its binding affinity towards adrenergic alpha-1B receptors
T5 sequence (P35368 whole entry): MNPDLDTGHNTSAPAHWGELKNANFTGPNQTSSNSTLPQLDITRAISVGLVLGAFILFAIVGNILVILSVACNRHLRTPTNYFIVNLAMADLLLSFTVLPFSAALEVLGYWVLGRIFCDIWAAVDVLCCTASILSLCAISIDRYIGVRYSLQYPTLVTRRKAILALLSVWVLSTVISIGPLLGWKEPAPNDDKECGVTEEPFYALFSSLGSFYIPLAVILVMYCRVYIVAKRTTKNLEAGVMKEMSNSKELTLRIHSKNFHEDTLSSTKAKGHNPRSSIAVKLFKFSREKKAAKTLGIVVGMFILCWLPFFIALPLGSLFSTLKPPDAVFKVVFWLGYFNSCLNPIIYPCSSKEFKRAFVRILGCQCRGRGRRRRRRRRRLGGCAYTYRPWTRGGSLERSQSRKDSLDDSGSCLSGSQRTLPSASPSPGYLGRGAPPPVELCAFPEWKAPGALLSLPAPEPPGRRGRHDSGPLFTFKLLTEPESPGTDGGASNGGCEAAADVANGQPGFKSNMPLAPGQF

T1 sequence (P34969 whole entry): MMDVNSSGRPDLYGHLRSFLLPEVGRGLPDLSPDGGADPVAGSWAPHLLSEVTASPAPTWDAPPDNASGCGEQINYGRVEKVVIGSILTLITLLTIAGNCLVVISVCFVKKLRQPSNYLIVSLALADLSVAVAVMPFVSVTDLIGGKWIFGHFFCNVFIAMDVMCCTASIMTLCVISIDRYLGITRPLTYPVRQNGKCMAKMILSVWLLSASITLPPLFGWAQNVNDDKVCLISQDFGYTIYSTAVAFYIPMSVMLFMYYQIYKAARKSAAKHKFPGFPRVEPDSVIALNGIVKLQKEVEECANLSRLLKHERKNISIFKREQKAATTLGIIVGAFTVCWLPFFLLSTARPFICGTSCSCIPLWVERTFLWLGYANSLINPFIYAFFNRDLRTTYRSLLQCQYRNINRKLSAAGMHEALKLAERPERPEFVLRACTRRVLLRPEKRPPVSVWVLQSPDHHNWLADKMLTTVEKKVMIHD
Sequence of D(2) dopamine receptor (P14416 whole entry): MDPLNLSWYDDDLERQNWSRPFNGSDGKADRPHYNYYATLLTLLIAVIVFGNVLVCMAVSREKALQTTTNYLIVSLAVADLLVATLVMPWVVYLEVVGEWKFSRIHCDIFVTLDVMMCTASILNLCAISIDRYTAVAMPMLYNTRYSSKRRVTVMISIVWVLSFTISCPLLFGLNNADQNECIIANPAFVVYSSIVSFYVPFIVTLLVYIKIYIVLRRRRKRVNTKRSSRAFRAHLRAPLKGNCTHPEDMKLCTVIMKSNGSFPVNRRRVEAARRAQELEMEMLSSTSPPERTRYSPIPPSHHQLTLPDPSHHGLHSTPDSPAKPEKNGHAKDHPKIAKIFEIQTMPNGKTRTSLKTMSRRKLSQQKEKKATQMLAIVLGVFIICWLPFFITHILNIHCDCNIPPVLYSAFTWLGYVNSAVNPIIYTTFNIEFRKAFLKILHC
Sequence of 5-hydroxytryptamine receptor 2A (P28223 whole entry): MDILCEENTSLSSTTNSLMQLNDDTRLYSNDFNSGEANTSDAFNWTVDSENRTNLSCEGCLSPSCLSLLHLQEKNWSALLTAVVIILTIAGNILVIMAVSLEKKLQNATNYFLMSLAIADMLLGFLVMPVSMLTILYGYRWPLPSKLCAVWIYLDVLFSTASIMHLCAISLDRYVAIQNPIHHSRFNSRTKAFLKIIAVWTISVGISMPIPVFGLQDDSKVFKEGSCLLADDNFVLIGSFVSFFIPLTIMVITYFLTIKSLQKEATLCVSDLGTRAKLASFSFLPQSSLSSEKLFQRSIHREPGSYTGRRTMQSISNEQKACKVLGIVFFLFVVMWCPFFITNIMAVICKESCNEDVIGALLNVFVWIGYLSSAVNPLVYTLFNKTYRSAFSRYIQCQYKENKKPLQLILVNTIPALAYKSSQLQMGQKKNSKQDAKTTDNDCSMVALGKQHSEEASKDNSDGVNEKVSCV
Sequence of 5-hydroxytryptamine receptor 1D (P28221 whole entry): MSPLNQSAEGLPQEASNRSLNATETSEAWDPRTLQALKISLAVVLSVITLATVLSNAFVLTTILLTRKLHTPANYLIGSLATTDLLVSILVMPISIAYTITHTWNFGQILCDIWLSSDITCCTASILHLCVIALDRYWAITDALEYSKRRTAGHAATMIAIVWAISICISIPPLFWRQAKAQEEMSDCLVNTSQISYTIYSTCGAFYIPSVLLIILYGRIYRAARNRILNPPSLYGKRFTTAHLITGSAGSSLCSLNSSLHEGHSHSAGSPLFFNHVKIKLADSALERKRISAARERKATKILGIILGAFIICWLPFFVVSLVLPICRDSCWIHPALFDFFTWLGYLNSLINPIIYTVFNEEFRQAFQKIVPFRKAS
Sequence of 5-hydroxytryptamine receptor 1E (P28566 whole entry): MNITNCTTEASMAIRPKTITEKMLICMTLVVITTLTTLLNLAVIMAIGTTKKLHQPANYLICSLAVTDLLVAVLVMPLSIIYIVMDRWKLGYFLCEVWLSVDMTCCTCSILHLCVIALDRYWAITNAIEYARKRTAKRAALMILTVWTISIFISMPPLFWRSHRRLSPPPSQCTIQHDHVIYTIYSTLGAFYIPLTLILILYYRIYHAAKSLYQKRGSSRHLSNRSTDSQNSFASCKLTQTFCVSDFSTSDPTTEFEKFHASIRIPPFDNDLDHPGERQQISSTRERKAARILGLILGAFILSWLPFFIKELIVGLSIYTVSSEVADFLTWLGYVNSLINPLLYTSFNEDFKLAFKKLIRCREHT
Sequence of 5-hydroxytryptamine receptor 2B (P41595 whole entry): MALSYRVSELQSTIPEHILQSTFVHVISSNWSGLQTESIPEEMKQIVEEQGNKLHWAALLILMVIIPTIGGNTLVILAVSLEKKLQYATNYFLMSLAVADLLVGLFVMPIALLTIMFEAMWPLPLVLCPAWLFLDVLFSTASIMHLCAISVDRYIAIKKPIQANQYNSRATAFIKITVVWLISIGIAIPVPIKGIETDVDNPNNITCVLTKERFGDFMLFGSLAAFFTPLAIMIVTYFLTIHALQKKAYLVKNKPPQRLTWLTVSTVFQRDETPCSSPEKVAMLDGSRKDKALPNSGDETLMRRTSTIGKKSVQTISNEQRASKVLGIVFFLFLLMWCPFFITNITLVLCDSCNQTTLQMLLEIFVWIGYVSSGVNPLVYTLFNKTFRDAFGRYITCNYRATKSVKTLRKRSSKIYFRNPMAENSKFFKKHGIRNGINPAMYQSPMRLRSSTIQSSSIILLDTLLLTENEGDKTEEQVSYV
Sequence of 5-hydroxytryptamine receptor 6 (P50406 whole entry): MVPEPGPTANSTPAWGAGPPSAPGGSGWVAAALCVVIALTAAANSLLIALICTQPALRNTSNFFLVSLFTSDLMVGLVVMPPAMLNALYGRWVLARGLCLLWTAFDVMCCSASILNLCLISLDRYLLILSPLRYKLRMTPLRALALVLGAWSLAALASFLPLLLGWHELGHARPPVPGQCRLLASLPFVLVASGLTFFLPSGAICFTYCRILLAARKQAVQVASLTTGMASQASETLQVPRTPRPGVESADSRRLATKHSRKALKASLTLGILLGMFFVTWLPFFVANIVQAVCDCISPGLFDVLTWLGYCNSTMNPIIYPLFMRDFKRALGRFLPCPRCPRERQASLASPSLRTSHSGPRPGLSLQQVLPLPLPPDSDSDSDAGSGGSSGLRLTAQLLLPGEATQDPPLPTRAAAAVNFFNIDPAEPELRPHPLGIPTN
Sequence of 5-hydroxytryptamine receptor 1B (P28222 whole entry): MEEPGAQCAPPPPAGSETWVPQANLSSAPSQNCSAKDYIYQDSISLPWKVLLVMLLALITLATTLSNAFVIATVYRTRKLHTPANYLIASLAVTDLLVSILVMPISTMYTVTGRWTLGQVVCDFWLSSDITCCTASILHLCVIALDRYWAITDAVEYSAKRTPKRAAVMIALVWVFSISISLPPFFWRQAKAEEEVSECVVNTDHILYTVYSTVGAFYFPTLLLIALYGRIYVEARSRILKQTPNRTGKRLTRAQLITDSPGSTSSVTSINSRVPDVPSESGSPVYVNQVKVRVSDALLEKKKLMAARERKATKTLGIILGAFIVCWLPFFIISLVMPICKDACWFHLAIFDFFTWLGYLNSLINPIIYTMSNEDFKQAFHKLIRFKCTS
Sequence of D(3) dopamine receptor (P35462 whole entry): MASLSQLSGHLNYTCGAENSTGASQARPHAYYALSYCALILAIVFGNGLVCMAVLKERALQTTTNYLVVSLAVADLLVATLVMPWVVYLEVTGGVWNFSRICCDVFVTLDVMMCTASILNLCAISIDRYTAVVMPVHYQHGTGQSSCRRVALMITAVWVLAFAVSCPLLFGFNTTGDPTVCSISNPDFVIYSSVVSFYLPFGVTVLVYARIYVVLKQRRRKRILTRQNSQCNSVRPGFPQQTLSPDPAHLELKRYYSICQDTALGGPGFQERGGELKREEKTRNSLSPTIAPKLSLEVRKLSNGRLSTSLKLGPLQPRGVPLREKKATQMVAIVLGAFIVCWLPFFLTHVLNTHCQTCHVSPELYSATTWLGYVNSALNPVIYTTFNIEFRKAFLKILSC

C[C@@H]1CCCN(CC[C@@H](C)N(C)S(=O)(=O)c2cccc3ccccc23)C1
Ki [1]: 126 nM

C[C@H]1CCCN(CC[C@@H](C)N(C)S(=O)(=O)c2cccc3ccccc23)C1
Ki [1]: 631 nM

CC1CCN(CC[C@@H](C)N(C)S(=O)(=O)c2ccc(Br)c(Br)c2)CC1
Ki [1]: 20 nM

CC1CCN(CC[C@@H](C)N(C)S(=O)(=O)c2cccc3ccccc23)CC1
Ki [1]: 31.6 nM

CC1CCCN(CCC(C)N(C)S(=O)(=O)c2cccc3ccccc23)C1 (configuration not stated)
Ki [1]: 63.1 nM

C[C@@H]1CCCN(CC[C@H](C)N(C)S(=O)(=O)c2cccc3ccccc23)C1
Ki [1]: 1580 nM

CC1CCN(CC[C@@H](C)N(C)S(=O)(=O)c2cc(Br)c(Br)s2)CC1
Ki [1]: 15.8 nM

CC1CCN(CC[C@@H](C)N(C)S(=O)(=O)c2ccc(Cl)c(Cl)c2)CC1
Ki [1]: 31.6 nM

C[C@H]1CCCN(CC[C@H](C)N(C)S(=O)(=O)c2cccc3ccccc23)C1
Ki [1]: > 10000 nM

Cc1cccc(S(=O)(=O)N(C)[C@H](C)CCN2CCC(C)CC2)c1 [SB-258719]
Ki [2]: > 7940 nM
Ki [3]: > 15800 nM
Ki (D(2) dopamine receptor): 3980 nM
Ki [4]: 31.6 nM
Ki [5]: > 15800 nM
Ki [6]: > 5010 nM
Ki [7]: > 6310 nM
Ki [8]: > 15800 nM
Ki [9]: 3160 nM
Ki [10]: > 15800 nM
Ki (D(3) dopamine receptor): 3980 nM
Ki [11]: > 5010 nM
Ki [12]: > 15800 nM
